Measurements as given in ChEMBL document CHEMBL1151848, “Aryl nucleoside H-phosphonates. Part 16: synthesis and anti-HIV-1 activity of di-aryl nucleoside phosphotriesters” (Bioorg Med Chem, 2009).

Key:
[1] = Cytotoxicity against human MT4 cells after 96 hrs by MTT assay; type: cell-based
Outline: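 Exponentially growing mock-infected MT-4 cells were seeded at 1 × 10⁵ cells/ml in RPMI-1640 with 10% FCS, penicillin G and streptomycin. They were incubated with serial compound dilutions at 37 °C in humidified 5% CO₂, and viability was read by MTT after 96 h. CC50 is the concentration reducing viability by 50%, as the mean of three independent determinations.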

[2] = test system: Human immunodeficiency virus 1; experiment: Antiviral activity against HIV1 3B infected in human MT4 cells assessed as protection from virus-induced cytopathogenicity after 4 days by MTT assay; type: functional, organism-based; conditions: Human immunodeficiency virus 1, 3B, MT4, 96 h
Outline: (§1)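 MT-4 cells, acutely infected at m.o.i. 0.01, were used to read inhibition of HIV-1-induced cytopathogenicity. Compounds were made as 100 mM DMSO stocks and diluted in culture medium. Viability was read by MTT. EC50 is the concentration giving 50% protection, as the mean (+SD) of three independent determinations.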

[3] = Selectivity index, ratio of CC50 for human MT4 cells to EC50 for HIV1 3B; type: toxicity, cell-based; conditions: read-out: Ratio CC50/EC50
[4] = Chemical stability assessed as chemical hydrolysis half life in RPMI-1640 culture medium by HPLC analysis; type: physicochemical
Outline: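 Chemical hydrolysis of the compounds was followed in RPMI-1640 medium alone.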

[5] = test system: Human immunodeficiency virus 1; experiment: Antiviral activity against non-nucleoside reverse transcriptase inhibitor-resistant HIV1 bearing reverse transcriptase N119 (Y181C) mutation infected in human MT4 cells assessed as protection from virus-induced cytopathogenicity after 4 days by MTT assay; type: functional, organism-based; conditions: Human immunodeficiency virus 1, MT4, 96 h; outline: as §1
[6] = test system: Human immunodeficiency virus 1; experiment: Antiviral activity against non-nucleoside reverse transcriptase inhibitor-resistant HIV1 bearing reverse transcriptase A17 (K103N, Y181C) mutation infected in human MT4 cells assessed as protection from virus-induced cytopathogenicity after 4 days by MTT assay; type: functional, organism-based; conditions: Human immunodeficiency virus 1, MT4, 96 h; outline: as §1
[7] = test system: Human immunodeficiency virus 1; experiment: Antiviral activity against efavirenz-resistant HIV1 infected in human MT4 cells assessed as protection from virus-induced cytopathogenicity after 4 days by MTT assay; type: functional, organism-based; conditions: Human immunodeficiency virus 1, MT4, 96 h; outline: as §1
[8] = test system: Human immunodeficiency virus 1; experiment: Antiviral activity against azidothymidine-resistant HIV1 infected in human MT4 cells assessed as protection from virus-induced cytopathogenicity after 4 days by MTT assay; type: functional, organism-based; conditions: Human immunodeficiency virus 1, MT4, 96 h; outline: as §1
[9] = test system: Human immunodeficiency virus 1; experiment: Antiviral activity against MDR1-resistant HIV1 infected in human MT4 cells assessed as protection from virus-induced cytopathogenicity after 4 days by MTT assay; type: functional, organism-based; conditions: Human immunodeficiency virus 1, MT4, 96 h; outline: as §1
[10] = Chemical stability assessed as enzymatic hydrolysis half life in RPMI-1640 culture medium containing heat non-inactivated fetal bovine serum by HPLC analysis; type: physicochemical; conditions: cattle
Outline: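 Enzymatic hydrolysis by phosphoesterases was followed in RPMI-1640 containing heat non-inactivated FBS (RPMI/FBS 9:1, v/v).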

[11] = Chemical stability in RPMI-1640 culture medium at 2 uM up to 6 days by HPLC analysis; type: physicochemical; conditions: 144 h

Structure (SMILES)	CC50 at 96 h [1] [nM]	EC50 [2] [nM]	selectivity ratio [3]	half-life [4] [h]	EC50 [5] [nM]	EC50 [6] [nM]	EC50 [7] [nM]	EC50 [8] [nM]	EC50 [9] [nM]	half-life [10] [h]	Stability [11]
O=c1ccn([C@H]2CC[C@@H](CO)O2)c(=O)[nH]1	> 100000	> 100000									
Nc1ncnc2c1ncn2[C@H]1CC[C@@H](CO)O1	> 100000	5200	> 19								
Cc1cn([C@H]2C[C@H](N=[N+]=[N-])[C@@H](COP(=O)(Oc3ccccc3)Oc3cncc(Cl)c3)O2)c(=O)[nH]c1=O (stereo not given in full)	100000	40	2500	25.1	50	10	10	1500	600		
Cc1cn([C@H]2C[C@H](N=[N+]=[N-])[C@@H](COP(=O)(Oc3ccccc3)Oc3ccncc3)O2)c(=O)[nH]c1=O (stereo not given in full)	> 100000	10	> 10000	12.8	10	8	10	400	100		
Cc1cn([C@H]2C[C@H](N=[N+]=[N-])[C@@H](COP(=O)(Oc3ccc(Br)cc3)Oc3cccnc3)O2)c(=O)[nH]c1=O (stereo not given in full)	94000	30	3130	44.3	50	10	20	1800	500		
Cc1cn([C@H]2C[C@H](N=[N+]=[N-])[C@@H](COP(=O)(Oc3ccncc3)Oc3cccnc3)O2)c(=O)[nH]c1=O (stereo not given in full)	> 100000	20	> 5000	8.55	10	7	10	2300	1200		
Cc1ccc(OP(=O)(OC[C@H]2O[C@@H](n3cc(C)c(=O)[nH]c3=O)C[C@@H]2N=[N+]=[N-])Oc2ccc(C)nc2)cn1	> 100000	40	> 2500	21.4	50	10	30	800	400		
Cc1cn([C@H]2C[C@H](N=[N+]=[N-])[C@@H](COP(=O)(Oc3ccccc3)Oc3cccnc3Cl)O2)c(=O)[nH]c1=O (stereo not given in full)	≥ 100000	30	> 3330	16.1	20	10	10	1200	400		
Cc1cn([C@H]2C[C@H](N=[N+]=[N-])[C@@H](COP(=O)(Oc3ccc(C#N)cc3)Oc3cccnc3)O2)c(=O)[nH]c1=O (stereo not given in full)	58000	20	2900	2.88	20	9	30	800	300		
Cc1ncccc1OP(=O)(OC[C@H]1O[C@@H](n2cc(C)c(=O)[nH]c2=O)C[C@@H]1N=[N+]=[N-])Oc1cccnc1C	> 100000	20	> 5000	17.2	30	10	20	800	200		
Cc1cn([C@H]2C[C@H](N=[N+]=[N-])[C@@H](COP(=O)(O)Oc3ccccc3)O2)c(=O)[nH]c1=O										9.47	Stable
Nc1ncnc2c1ncn2[C@H]1CC[C@@H](COP(=O)(O)Oc2cccnc2)O1										64.2	Stable
Cc1ncccc1OP(=O)(OC[C@H]1O[C@@H](n2cc(C)c(=O)[nH]c2=O)C[C@@H]1N=[N+]=[N-])Oc1ccccc1 (stereo not given in full)	> 100000	100	> 1000	82.5	80	60	90	4700	1600		
Cc1cn([C@H]2C[C@H](N=[N+]=[N-])[C@@H](COP(=O)(Oc3cccnc3)Oc3ccc(Cl)cc3Cl)O2)c(=O)[nH]c1=O (stereo not given in full)	> 100000	10	> 10000	6.6	10	8	10	400	100		
Cc1cn([C@H]2C[C@H](N=[N+]=[N-])[C@@H](COP(=O)(Oc3cccnc3)Oc3cccnc3)O2)c(=O)[nH]c1=O	> 100000	10	> 10000	4.92	10	3	10	700	100		
O=c1ccn([C@H]2CC[C@@H](COP(=O)(Oc3ccncc3)Oc3cccnc3)O2)c(=O)[nH]1 (stereo not given in full)	> 100000	14000	> 7	7	9000	5000	7000	> 100000	≥ 100000		
Cc1ccc(OP(=O)(OC[C@H]2O[C@@H](n3cc(C)c(=O)[nH]c3=O)C[C@@H]2N=[N+]=[N-])Oc2ccccc2)cn1 (stereo not given in full)	> 100000	90	> 1110	44.4	80	40	70	7000	1600		
Nc1ncnc2c1ncn2[C@H]1CC[C@@H](COP(=O)(Oc2ccccc2)Oc2cccnc2)O1 (stereo not given in full)	> 100000	23000	> 4	88.8	30000	7000	16000	42000	50000		
O=c1ccn([C@H]2CC[C@@H](COP(=O)(Oc3ccccc3)Oc3ccncc3)O2)c(=O)[nH]1 (stereo not given in full)	> 100000	3000	> 33	26.8	4000	2000	2000	60000	38000		
Cc1cn([C@H]2C[C@H](N=[N+]=[N-])[C@@H](COP(=O)(Oc3ccc(Cl)cc3)Oc3cccnc3)O2)c(=O)[nH]c1=O (stereo not given in full)	≥ 100000	30	> 3330	55	40	10	10	1900	700		
Nc1ncnc2c1ncn2[C@H]1CC[C@@H](COP(=O)(O)Oc2ccccc2)O1										36.1	Stable
O=c1ccn([C@H]2CC[C@@H](COP(=O)(Oc3ccccc3)Oc3cccnc3)O2)c(=O)[nH]1 (stereo not given in full)	> 100000	38000	> 2	64.2	30000	11000	20000	> 100000	> 100000		
Cc1cn([C@H]2C[C@H](N=[N+]=[N-])[C@@H](COP(=O)(Oc3ccccc3)Oc3cccnc3)O2)c(=O)[nH]c1=O (stereo not given in full)	> 100000	50	> 2000	50.2	40	20	30	2300	500		
Cc1cn([C@H]2C[C@H](N=[N+]=[N-])[C@@H](CO)O2)c(=O)[nH]c1=O [ZIDOVUDINE]	60000		> 6000		10	10	10	600	100		
